UPR CHOP act – activators of apoptotic arm of unfolded protein response (CHOP) | hit rate 0.34% among 330,000 | CHO-CHOP luciferase reporter, UPR activation, luminescence; percent of tunicamycin response over DMSO baseline | activation, % at 10 µM;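 active = at 10 µM dose, activation of 40% or more, normalized to positive control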;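 note: 100% = tunicamycin at 10 µg/mL and 0% = DMSO alone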
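Assay system: CHO-CHOP cells, stable luciferase reporter of PERK-eIF2a-CHOP signalling / Buffer or medium: F12 plus 10% serum / Compound dosing: one dose, 10 µM in 0.5% DMSO / Times: 6 h compound treatment, 37 °C / Technique: luciferase luminescence / Read-out: % reporter activation, DMSO baseline versus tunicamycin full activation / Benchmarks: tunicamycin and DMSO controls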
Jurkat NFkB inh – inhibitors of the PMA/ionomycin-induced NF-kB reporter in Jurkat cells; PMA/ionomycin-induced NF-kB luciferase reporter, luminescence; inhibition, % at 4 µM; hit rate 0.53% among 330,000; AID 435003; in the data active = inhibition above about 50%
CHOP inhibitor – blocks CHOP induction under ER stress. inhibition, % at 10 µM. hit rate 3.8% among 220,000. AID 2732. CHO-K1 CHOP-promoter luciferase, tunicamycin-induced, 15-18 h;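 active = compounds that reduced the stress-induced luciferase reporter signal by more than about 70% of percent inhibition, limit read from the data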;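 note: 0% = tunicamycin plus vehicle and 100% = wells without tunicamycin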
697 NFkB inh – inhibitors of the PMA/ionomycin-induced NF-kB reporter in 697 B cells; AID 435022; inhibition, % at 4 µM; hit rate 0.33% among 330,000; 697 B-cell NF-kB luciferase reporter, 16 h; in the data active = inhibition above about 35%
Gli-Sufu block – antagonists of Gli-Sufu signaling | hit rate 0.74% among 340,000 | inhibition, % at 5 µM | Sufu-KO-LIGHT fibroblasts, Gli luciferase reporter luminescence;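 active = inhibition above about 55%, limit read from the data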;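 note: 0% = DMSO-treated cells and 100% = wells with medium but no cells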
UPR XBP1 act – adaptive UPR (XBP1) activation; activation, % at 20 µM; hit rate 0.33% among 330,000; AID 463104; CHO-XBP1 luciferase reporter, IRE1-XBP1 UPR activation, luminescence; percent of tunicamycin response, DMSO as zero;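 active = versus positive control, 20 µM dose yields 30% or more activation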;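 note: 100% = tunicamycin at 10 µg/mL and 0% = DMSO only wells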
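assay system = CHO-XBP1 luciferase reporter cells | amount = 1000 cells/well | buffer or medium = F12 plus 10% FBS | compound dosing = single point, 20 µM final compound, 1% DMSO | incubation = 16-18 h cell attachment at 37 °C, then 6 h compound exposure | detection = Steady-Glo luminescence read | controls = tunicamycin 10 µg/mL and vehicle-only wells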
697 NFkB conf – inhibitors of the PMA/ionomycin-induced NF-kB reporter in 697 B cells, retest | AID 449746 | shares compounds with 697 NFkB inh | hit rate 35% among 2,000 | inhibition, % at 4 µM | 697 B-cell NF-kB luciferase, 16 h; in the data active = inhibition mostly above about 28%, no sharp cut-off; inactive = mostly below about 22%
* marks the source's active call; other numbers are inactive results; i = inactive; . = no result given. A selection: hits, their analogues and other compounds. The true share with any hit is near 3.9%.

SMILES	UPR CHOP act	Jurkat NFkB inh	CHOP inhibitor	697 NFkB inh	Gli-Sufu block	UPR XBP1 act	697 NFkB conf
O=C1c2ccccc2C(=O)C1c1ccc2ccccc2n1	-8	-56	92*	-253	-53	-4	-381
COc1ccc(CCN(C)C(=O)CCNS(=O)(=O)c2ccccc2C(F)(F)F)cc1OC	1	-13	.	-8	1	-2	.
CC(C)(C)CC(=O)N1CCN(c2ccc(S(=O)(=O)N3CCOCC3)cc2[N+](=O)[O-])CC1	-1	7	.	7	-1	-4	.
Cc1cc(OCc2cc(C(=O)N3CCCCCC3)no2)cc(C)c1Cl	4	-74	.	-96	-19	1	.
Fc1ccccc1-c1csc(-c2cccnc2)n1	5	-34	.	-35	31	1	.
CCOC(=O)c1c(C)[nH]c(N=Nc2ccc(C)cc2)c1C	5	-140	91*	-263	-85	12	-119
Cc1ccc(C)c(NC(=O)CSc2nnc(-c3ccccc3C)o2)c1	0	1	49	10	10	-1	.
O=C1c2ccccc2C(=O)C1c1ccnc2ccccc12	-7	-34	83*	-262	-37	-5	-288
COCCNC(=O)/C(C#N)=C1\N=C(NC(=O)c2cccs2)c2ccccc21	2	17	.	-6	1	0	.
CCOc1ccc(NC(=O)CN(C)C(=O)c2ccc(N3CCCCCC3)c([N+](=O)[O-])c2)cc1OCC	0	-14	.	42*	3	-5	3
CCOC(=O)Cc1csc(NC(=S)NC(=O)c2ccc(C)cc2)n1	-3	-5	26	70*	28	1	89*
CCn1c(SCC(=O)Nc2ccc(-c3nc4ccc(C)cc4s3)cc2)nnc1-c1ccccc1	3	-76	16	-326	.	0	-189
Cc1ccc(-c2nn3c(C)nnc3c3ccccc23)cc1S(=O)(=O)NC(C)(C)CO	-1	-1	-41	36*	22	0	61*
Cc1cc(NC(=O)c2cc(-c3ccco3)on2)no1	2	-2	10	37*	-2	0	18
CC(C)(C)c1cnnn1-c1ccc(C=O)cc1	2	-3	-12	2	7	1	.
COc1cccc(/C=N\NC(=O)c2sc(N)nc2C)c1OC	1	2	12	39*	2	0	8
CC(=O)c1c(C)[nH]c(C(=O)N2CCc3ccccc3C2)c1C	-2	7	28	42*	1	0	20
Cc1cc(C(=O)Cn2nnc3ccccc3c2=O)c(C)n1Cc1cccs1	1	-104	-5	-341	-16	-3	-234
COCc1cc(C)nc(SCC(=O)Nc2nc(C)cs2)c1C#N	3	-123	.	-213	-76	-2	.
O=C(N/N=C/c1cccnc1)c1cc2ccccc2o1	1	-10	-8	-10	-8	5	.
Cc1cc(C)c(S(=O)(=O)N2CCCCC2CCNC(=O)C(=O)NCCN2CCOCC2)c(C)c1 (stereo not drawn)	1	-3	.	25	21	-4	.
Cc1ccccc1NC(=O)/C(C#N)=C\c1cc(C)n(-c2ccc(C(=O)O)cc2)c1C	1	5	5	40*	3	0	3
O=C(NC(=S)Nc1ccc(CN2CCOCC2)cc1)c1ccc(-c2ccc(Br)cc2)o1	2	-6	-4	-28	7	-4	.
COc1cccc(CNC(=O)c2cc3c(C)nc4ccccc4c3o2)c1	-1	7	48	-15	8	-3	.
CN1CCC(=C2c3ccccc3CCc3sccc32)CC1	0	-1	5	5	35	-1	.
SMILES	UPR CHOP act	Jurkat NFkB inh	CHOP inhibitor	697 NFkB inh	Gli-Sufu block	UPR XBP1 act	697 NFkB conf
Fc1ccccc1-c1nc(-c2ccccc2)no1	-2	-120	64	-272	-107	-4	-227
NC(=S)NNC(=O)c1cccc(Cl)c1	-1	-14	12	-34	-28	-4	.
COc1ccc2oc3ccccc3c(=O)c2c1	5	-91	-26	-50	-34	7	.
O=c1cc(-c2ccccc2Cl)oc2ccc([N+](=O)[O-])c(O)c12	-2	9	45	4	2	4	.
Cc1nnc2c3ccccc3c(-c3ccccc3)nn12	-1	-7	.	43*	21	5	32*
CC(C)CN(C(=O)COC(=O)C12CC3CC(CC(C3)C1)C2)c1c(N)n(Cc2ccccc2)c(=O)[nH]c1=O	5	14	.	50*	31	-5	52*
Cc1noc(C)c1COc1ccc(C(=O)OCC(=O)Nc2cccc(S(=O)(=O)N3CCOCC3)c2)cc1	-1	5	-1	39*	-4	-3	0
Cc1ccc(-n2nnnc2SCn2nnc3ccccc3c2=O)cc1	3	-44	-11	-96	-5	-3	.
COc1ccc(NC(=O)c2cc3c(Cl)nc4ccccc4c3s2)cc1OC	4	11	22	44*	43	9	39*
COc1ccc(NC(=O)CC2CC3CCC2C3)cc1S(=O)(=O)N1CCOCC1 (stereo not drawn)	-1	-5	.	-15	-4	-2	.
CC(C)n1ncc2c(C(=O)Nc3cccc(S(=O)(=O)N(C)C)c3)cc(C3CC3)nc21	0	-8	.	20	5	2	.
CCOc1ccc(-c2nnc(-c3cccs3)o2)cc1	-3	-93	32	-251	-96	-3	-212
CCn1c(=O)cc(SCC(=O)N2CCOCC2)c2ccccc21	-2	3	-35	42*	24	-1	45*
Oc1ccccc1-c1cc(-c2ccc3c(c2)OCCO3)n[nH]1	-1	-138	19	-433	9	-4	-453
O=C(CNC(=O)C1CCCCC1)OCn1nnc2ccccc2c1=O	1	-3	36	-6	-11	-2	.
CC(=O)c1sc(NC(=O)c2cc(-c3ccccc3)nn2-c2ccccc2)nc1C	-1	-5	-1	-14	14	-4	.
CC1=CC=CC2=NC(=O)CC(C)(C(=O)N(CC(=O)NC3CCCC3)c3ccc(F)cc3)N12 (stereo not drawn)	-1	13	.	-3	-13	-2	.
COc1ccc(CC(=O)Nc2c(C(=O)N3CCN(c4ccccc4OC)CC3)oc3ccccc23)cc1OC	1	18	.	2	-19	-6	.
Cc1nc2cc(-c3ccc(Cl)cc3)nn2c(C)c1CCC(=O)NCc1ccco1	0	17	74*	43*	0	-2	31*
CCn1c(=O)c2cc(C(=O)NC(C)C)sc2c2ccccc21	-1	4	-55	37*	17	3	28*
Cc1ccc(N(CC(=O)NC2CCCC2)C(=O)CCC(=O)Nc2nc(C)cs2)cc1	2	-5	.	3	3	0	.

Screening results as filed in PubChem BioAssay.
